Measured values: ChEMBL document CHEMBL3046504, “Synthesis and antifungal activity of beta-trifluoroalkyl aminovinyl ketone derivatives” (J Agric Food Chem, 2009)
Activity calls are given as the source filed them. No cut-off for these calls is given here.

Columns and labels:
Rhizoctonia solani = assay: Antifungal activity against Rhizoctonia solani assessed as radial growth inhibition at 10 to 100 uM; format: functional, organism-based
Method in brief: (§1)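 Initial screen on PDA plates (10 mL) amended with 10 or 100 μM compound, added from DMSO stocks (DMSO not exceeding 0.001% v/v) to warm (50 °C) sterile medium before pouring. Radial growth was compared with growth on unamended medium. Error bars are standard deviation.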

Solanum lycopersicum = assay: Phytotoxicity against Solanum lycopersicum (tomato) leaves; format: organism-based; settings: in vivo
Pythium aphanidermatum = assay: Antifungal activity against Pythium aphanidermatum assessed as radial growth inhibition at 10 to 100 uM; format: functional, organism-based; method in brief: as §1
Alternaria alternata = assay: Antifungal activity against Alternaria alternata assessed as radial growth inhibition at 100 uM; format: functional; settings: read-out: GI; method in brief: as §1
Botrytis cinerea [1] = assay: Antifungal activity against Botryotinia fuckeliana isolate Bcl16 assessed as radial growth inhibition during advanced test phase at 10 to 50 uM at 22 degC measured after 48 hr; format: functional, organism-based
Method in brief: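 B. cinerea isolate BcI16 was grown on PDA amended with compound across 0-50 μM, added from DMSO stock (≤0.001% v/v final) to 50 °C medium. Plates were incubated at 22 °C for 48 h, then radial growth was measured against unamended controls.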

Botrytis cinerea [2] = assay: Antifungal activity against Botryotinia fuckeliana isolate Bcl16 assessed as radial growth inhibition at 10 to 100 uM; format: functional, organism-based; method in brief: as §1
Medicago sativa = assay: Phytotoxicity against Medicago sativa (alfalfa) assessed as seed germination; format: organism-based; settings: in vivo
Penicillium digitatum = assay: Antifungal activity against Penicillium digitatum assessed as radial growth inhibition at 100 uM; format: functional; settings: read-out: GI; method in brief: as §1
Neurospora crassa = assay: Antifungal activity against Neurospora crassa strain 74-OR23-1A assessed as radial growth inhibition at 100 uM; format: functional, organism-based; method in brief: as §1
Sclerotinia sclerotiorum = assay: Antifungal activity against Sclerotinia sclerotiorum isolate 1980 assessed as radial growth inhibition during advanced test phase at 10 to 50 uM at 17 degC measured after 48 hr; format: functional, organism-based
Method in brief: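 S. sclerotiorum isolate 1980 was grown on PDA amended with compound across 0-50 μM, added from DMSO stock (≤0.001% v/v final) to 50 °C medium. Plates were incubated at 17 °C for 48 h, then radial growth was measured against unamended controls.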

N/C(=C\C(=O)c1ccc(O)cc1)C(F)(F)F
growth inhibition (GI) (Rhizoctonia solani): Active
Activity (Solanum lycopersicum): Non-toxic
growth inhibition (GI) (Pythium aphanidermatum): Active
inhibition of growth at 100 µM (Alternaria alternata): ≤ 50%
growth inhibition (GI) (Botrytis cinerea [1]): Active
growth inhibition (GI) (Botrytis cinerea [2]): Active
Activity (Medicago sativa): Non-toxic

N#Cc1ccc(C(=O)/C=C(\N)C(F)(F)F)cc1
growth inhibition (GI) (Rhizoctonia solani): Active
Activity (Solanum lycopersicum): Non-toxic
growth inhibition (GI) (Pythium aphanidermatum): Active
inhibition of growth at 100 µM (Alternaria alternata): ≤ 50%
growth inhibition (GI) (Botrytis cinerea [2]): Active
Activity (Medicago sativa): Non-toxic

CC(C)(C)OC(=O)Nc1ccc(C(=O)/C=C(\N)C(F)(F)F)cc1
growth inhibition (GI) (Rhizoctonia solani): Active
Activity (Solanum lycopersicum): Non-toxic
growth inhibition (GI) (Pythium aphanidermatum): Active
inhibition of growth at 100 µM (Alternaria alternata): ≤ 50%
growth inhibition (GI) (Botrytis cinerea [2]): Active
Activity (Medicago sativa): Non-toxic

N/C(=C\C(=O)c1ccc(Cl)cc1)C(F)(F)F
inhibition of growth at 100 µM (Penicillium digitatum): > 50%
growth inhibition (GI) (Rhizoctonia solani): Active
growth inhibition (GI) (Neurospora crassa): Active
Activity (Solanum lycopersicum): Non-toxic
growth inhibition (GI) (Pythium aphanidermatum): Active
inhibition of growth at 100 µM (Alternaria alternata): ≤ 50%
growth inhibition (GI) (Botrytis cinerea [1]): Active
growth inhibition (GI) (Botrytis cinerea [2]): Active
Activity (Medicago sativa): Non-toxic

N/C(=C\C(=O)c1ccc(F)cc1)C(F)(F)F
growth inhibition (GI) (Rhizoctonia solani): Active
growth inhibition (GI) (Neurospora crassa): Active
Activity (Solanum lycopersicum): Non-toxic
growth inhibition (GI) (Pythium aphanidermatum): Active
inhibition of growth at 100 µM (Alternaria alternata): ≤ 50%
growth inhibition (GI) (Botrytis cinerea [2]): Active
Activity (Medicago sativa): Non-toxic

N/C(=C\C(=O)c1ccc2ccccc2c1)C(F)(F)F
growth inhibition (GI) (Rhizoctonia solani): Active
Activity (Solanum lycopersicum): Non-toxic
growth inhibition (GI) (Pythium aphanidermatum): Active
inhibition of growth at 100 µM (Alternaria alternata): ≤ 50%
growth inhibition (GI) (Botrytis cinerea [2]): Active
Activity (Medicago sativa): Non-toxic

N/C(=C\C(=O)c1cccc(Br)c1)C(F)(F)F
growth inhibition (GI) (Rhizoctonia solani): Active
growth inhibition (GI) (Neurospora crassa): Active
Activity (Solanum lycopersicum): Non-toxic
growth inhibition (GI) (Pythium aphanidermatum): Active
inhibition of growth at 100 µM (Alternaria alternata): ≤ 50%
growth inhibition (GI) (Botrytis cinerea [1]): Active
growth inhibition (GI) (Botrytis cinerea [2]): Active
Activity (Medicago sativa): Non-toxic

CC(=O)c1ccc(O)cc1 [4-HYDROXYACETOPHENONE]
growth inhibition (GI) (Rhizoctonia solani): Active
Activity (Solanum lycopersicum): Non-toxic
growth inhibition (GI) (Sclerotinia sclerotiorum): Active
growth inhibition (GI) (Pythium aphanidermatum): Active
inhibition of growth at 100 µM (Alternaria alternata): ≤ 50%
growth inhibition (GI) (Botrytis cinerea [1]): Active
growth inhibition (GI) (Botrytis cinerea [2]): Active
Activity (Medicago sativa): Non-toxic

CC/C(C(=O)c1ccc(Cl)cc1)=C(/N)C(F)(F)F
growth inhibition (GI) (Rhizoctonia solani): Active
Activity (Solanum lycopersicum): Non-toxic
growth inhibition (GI) (Pythium aphanidermatum): Active
inhibition of growth at 100 µM (Alternaria alternata): ≤ 50%
growth inhibition (GI) (Botrytis cinerea [2]): Active
Activity (Medicago sativa): Non-toxic

N/C(=C\C(=O)c1ccc(Cl)cc1)C(F)(F)C(F)(F)F
growth inhibition (GI) (Rhizoctonia solani): Active
Activity (Solanum lycopersicum): Non-toxic
growth inhibition (GI) (Sclerotinia sclerotiorum): Active
growth inhibition (GI) (Pythium aphanidermatum): Active
inhibition of growth at 100 µM (Alternaria alternata): ≤ 50%
growth inhibition (GI) (Botrytis cinerea [1]): Active
growth inhibition (GI) (Botrytis cinerea [2]): Active
Activity (Medicago sativa): Non-toxic
